Measurements as given in ChEMBL document CHEMBL4017460, “A Tobramycin Vector Enhances Synergy and Efficacy of Efflux Pump Inhibitors against Multidrug-Resistant Gram-Negative Bacteria” (J Med Chem, 2017).
≈ marks a conversion by molar mass, not a printed value. Calls of active or inactive are those of the source. The calls are words filed in the database; no cut-off is given here.

What was measured:
Pseudomonas aeruginosa [1] = test: Inhibition of RND efflux pump in Pseudomonas aeruginosa isolate […] assessed as potentiation of minocycline-induced antibacterial activity by measuring minocycline MIC at 8 ug/ml after 18 to 24 hrs by microbroth dilution assay (reference value: 64 ug/ml); details: isolate P262-104354
In short: (§1)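 Absolute minocycline MIC taken from checkerboard broth dilution with a fixed 8 μg/mL adjuvant. Inoculum was a 0.5 McFarland saline suspension diluted 1:50 in MHB, incubated 37 °C for 18 h. MIC is the lowest concentration with no growth.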

Pseudomonas aeruginosa [2] = test: Inhibition of RND efflux pump in colistin-resistant Pseudomonas aeruginosa isolate 91433 assessed as potentiation of minocycline-induced antibacterial activity by measuring minocycline MIC at 8 ug/ml after 18 to 24 hrs by microbroth dilution assay (reference value: 32 ug/ml)
In short: (§2)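 Checkerboard broth microdilution: antibiotic 2-fold diluted along one axis, adjuvant 2-fold diluted along the other. Overnight culture standardized to 0.5 McFarland in saline, diluted 1:50 in MHB, added to wells, 37 °C for 18 h. MIC is the lowest concentration with no growth. FIC = MIC in combination / MIC alone; FICI = sum of the two FICs; FICI ≤0.5 is synergy.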

[3] = system: Pseudomonas aeruginosa PAO1; test: Inhibition of RND efflux pump in Pseudomonas aeruginosa PAO1 assessed as potentiation of minocycline-induced bactericidal activity at 0.5 times antibacterial MIC up to 24 hrs by serial dilution assay
Pseudomonas aeruginosa [4] = test: Inhibition of RND efflux pump in Pseudomonas aeruginosa isolate P264-104354 assessed as potentiation of minocycline-induced antibacterial activity at 8 ug/ml after 18 to 24 hrs by checker board assay
In short: as §2, with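 “in MHB:” for “broth microdilution:”, “test agent” for “adjuvant”, “wells, incubated” for “wells,”, “FIC index” for “FICI”, “both FICs.” for “the two FICs; FICI ≤0.5 is synergy.”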

Pseudomonas aeruginosa [5] = test: (§3) Inhibition of RND efflux pump in XDR Pseudomonas aeruginosa isolate P262-101856 infected in Galleria mellonella assessed as potentiation of minocycline-induced antibacterial activity by measuring larval survival rate at 75 mg/kg co-treated with 75 mg/kg minocycline measured after 24 hrs relative to control; assay type: organism-based
In short: (§4)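 G. mellonella larvae infected with 1.0 × 10^5/mL CFU of XDR P. aeruginosa 101856. A single-dose injection of agent, alone or with minocycline, given 2 h post-infection. Survival scored up to 24 h. 15 larvae per experiment from different batches, two experiments per dosage (n = 30). Significance 0 vs 24 h at P ≤ 0.05.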

Pseudomonas aeruginosa [6] = test: Antibacterial activity against XDR Pseudomonas aeruginosa isolate P262-101856 infected in Galleria mellonella assessed as protection against bacterial infection by measuring larval death at 75 mg/kg up to 24 hrs relative to control; assay type: functional; in short: as §4
[7] = Hemolytic activity against ovine erythrocytes at 1000 ug/ml after 30 mins relative to control; assay type: ADME, cell-based, Ovis aries, Erythrocyte; details: sheep, read-out: Activity
Pseudomonas aeruginosa [8] = test: Inhibition of RND efflux pump in colistin-resistant Pseudomonas aeruginosa isolate 91433 assessed as potentiation of minocycline-induced antibacterial activity by measuring fold reduction in minocycline MIC at 8 ug/ml after 18 to 24 hrs by microbroth dilution assay; in short: as §2
Galleria mellonella = test: Toxicity in Galleria mellonella assessed as death at 200 mg/kg up to 96 hrs; assay type: organism-based; details: in vivo
[9] = system: Pseudomonas aeruginosa PAO1; test: Inhibition of RND efflux pump in Pseudomonas aeruginosa PAO1 assessed as potentiation of minocycline-induced antibacterial activity by measuring fold reduction in minocycline MIC at 8 ug/ml after 18 to 24 hrs by microbroth dilution assay relative to minocycline alone; in short: as §1
Pseudomonas aeruginosa [10] = test: Antibacterial activity against Pseudomonas aeruginosa isolate P260-97103 after 18 to 24 hrs by microbroth dilution assay; assay type: functional
In short: as §2, with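 “in MHB:” for “broth microdilution:”, “test agent” for “adjuvant”, “wells, incubated” for “wells,”, “FIC index” for “FICI”, “both FICs.” for “the two FICs; FICI ≤0.5 is synergy.”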

Pseudomonas aeruginosa [11] = test: as §3, with “37.5” for “75”; assay type: organism-based; in short: as §4
Pseudomonas aeruginosa [12] = test: Inhibition of RND efflux pump in colistin-resistant Pseudomonas aeruginosa isolate 91433 assessed as potentiation of minocycline-induced antibacterial activity at 8 ug/ml after 18 to 24 hrs by checker board assay; in short: as §2
[13] = system: Pseudomonas aeruginosa PAO1; test: Inhibition of RND efflux pump in Pseudomonas aeruginosa PAO1 assessed as potentiation of minocycline-induced antibacterial activity by measuring ratio of minocycline MIC after 25 serial passages to minocycline MIC at sub-MIC after 18 to 24 hrs by microbroth dilution assay
Pseudomonas aeruginosa [14] = test: Inhibition of RND efflux pump in colistin-resistant Pseudomonas aeruginosa isolate 91433 assessed as potentiation of minocycline-induced antibacterial activity by measuring fold reduction in minocycline MIC at 0.25 times antibacterial MIC after 18 to 24 hrs by microbroth dilution assay; in short: as §2
Pseudomonas aeruginosa [15] = test: Inhibition of RND efflux pump in colistin-resistant Pseudomonas aeruginosa isolate 91433 assessed as potentiation of minocycline-induced antibacterial activity at 0.25 times antibacterial MIC after 18 to 24 hrs by checker board assay; in short: as §2
[16] = system: Pseudomonas aeruginosa PAO1; test: Inhibition of RND efflux pump in Pseudomonas aeruginosa PAO1 assessed as potentiation of minocycline-induced bactericidal activity up to 1 time antibacterial MIC after 9 hrs by serial dilution assay
Pseudomonas aeruginosa [17] = test: Inhibition of RND efflux pump in Pseudomonas aeruginosa isolate P264-104354 assessed as potentiation of minocycline-induced antibacterial activity at 0.25 times antibacterial MIC after 18 to 24 hrs by checker board assay
In short: as §2, with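 “in MHB:” for “broth microdilution:”, “test agent” for “adjuvant”, “wells, incubated” for “wells,”, “FIC index” for “FICI”, “both FICs.” for “the two FICs; FICI ≤0.5 is synergy.”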

[18] = Toxicity in Galleria mellonella assessed as death at 100 mg/kg after 24 hrs relative to control; assay type: organism-based; details: in vivo, read-out: Activity
Pseudomonas aeruginosa [19] = test: Inhibition of RND efflux pump in Pseudomonas aeruginosa isolate […] assessed as potentiation of minocycline-induced antibacterial activity by measuring minocycline MIC at 0.25 times antibacterial MIC after 18 to 24 hrs by microbroth dilution assay (reference value: 64 ug/ml); details: isolate P262-104354; in short: as §2
Pseudomonas aeruginosa [20] = test: Inhibition of RND efflux pump in colistin-resistant Pseudomonas aeruginosa isolate 91433 assessed as potentiation of minocycline-induced antibacterial activity by measuring minocycline MIC at 0.25 times antibacterial MIC after 18 to 24 hrs by microbroth dilution assay (reference value: 32 ug/ml); in short: as §2
[21] = Cytotoxicity against human DU145 cells assessed as reduction in cell viability after 24 hrs by MTS assay; assay type: cell-based, DU-145
[22] = Cytotoxicity against human JIMT1 cells assessed as reduction in cell viability after 24 hrs by MTS assay; assay type: cell-based, JIMT-1

Cl.Cl.Cl.Cl.Cl.Cl.Cl.NC[C@H]1O[C@H](O[C@H]2[C@H](OCCCCCCCCCCCCN3CCN(Cc4cccc5ccccc45)CC3)[C@@H](O[C@H]3O[C@H](CO)[C@@H](O)[C@H](N)[C@H]3O)[C@H](N)C[C@@H]2N)[C@H](N)C[C@@H]1O
MIC (Pseudomonas aeruginosa [1]): < 0.5 µg/mL | MIC (Pseudomonas aeruginosa [2]): 0.25 µg/mL | inhibition [3]: Active | fractional inhibitory concentration index (FICI) (Pseudomonas aeruginosa [4]): 0.03 | Survival (Pseudomonas aeruginosa [5]): 77% | Activity (Pseudomonas aeruginosa [6]): 100% | hemolysis at 0.5 h, 1000 ug/ml [7]: ≤ 5% | fold change (FC) (Pseudomonas aeruginosa [8]): 8 to 256 | Activity (Galleria mellonella): Non-Toxic | fold change (FC) [9]: 16 | MIC (Pseudomonas aeruginosa [10]): 2 µg/mL | Survival (Pseudomonas aeruginosa [11]): 10% | fractional inhibitory concentration index (FICI) (Pseudomonas aeruginosa [12]): 0.13

Cl.Cl.Cl.Cl.Cl.Cl.NC[C@H]1O[C@H](O[C@H]2[C@H](OCCCCCCCCCCCCN3CC[C@@H](c4ccc(F)cc4)[C@H](COc4ccc5c(c4)OCO5)C3)[C@@H](O[C@H]3O[C@H](CO)[C@@H](O)[C@H](N)[C@H]3O)[C@H](N)C[C@@H]2N)[C@H](N)C[C@@H]1O
MIC (Pseudomonas aeruginosa [1]): < 0.5 µg/mL | MIC (Pseudomonas aeruginosa [2]): 0.25 µg/mL | inhibition [3]: Active | fractional inhibitory concentration index (FICI) (Pseudomonas aeruginosa [4]): 0.06 | Survival (Pseudomonas aeruginosa [5]): 56% | Activity (Pseudomonas aeruginosa [6]): 100% | hemolysis at 0.5 h, 1000 ug/ml [7]: ≤ 5% | fold change (FC) (Pseudomonas aeruginosa [8]): 8 to 256 | Activity (Galleria mellonella): Non-Toxic | MIC (Pseudomonas aeruginosa [10]): 8 µg/mL | Ratio [13]: 2 | fractional inhibitory concentration index (FICI) (Pseudomonas aeruginosa [12]): 0.19

NC[C@H]1C[C@H](C(=O)N[C@H](CCc2ccccc2)C(=O)Nc2ccc3ccccc3c2)N(CCCCCCCCCCCCO[C@@H]2[C@@H](O[C@H]3O[C@H](CO)[C@@H](O)[C@H](N)[C@H]3O)[C@H](N)C[C@H](N)[C@H]2O[C@H]2O[C@H](CN)[C@@H](O)C[C@H]2N)C1
fold change (FC) (Pseudomonas aeruginosa [14]): 8 to 256 | fractional inhibitory concentration index (FICI) (Pseudomonas aeruginosa [15]): 0.16 | inhibition [16]: Active | fractional inhibitory concentration index (FICI) (Pseudomonas aeruginosa [17]): 0.25 | mortality at 24 h [18]: 100% | MIC (Pseudomonas aeruginosa [19]): < 0.5 µg/mL | MIC (Pseudomonas aeruginosa [20]): 0.25 µg/mL | CC50 at 24 h [21]: > 30 µM | fold change (FC) [9]: 64 | MIC (Pseudomonas aeruginosa [10]): 4 µg/mL (≈ 3.76 µM) | Ratio [13]: 2 | CC50 at 24 h [22]: > 30 µM
